Most compounds without a hit are left out; they make up all but 1.8% or so of the library.
NPY Y1 blocker = NPY-Y1 receptor antagonists, primary screen, cell-based | inhibition, % at 3.6 µM | hit rate 1% among 200,000 | HEK293-CNG Y1 cells, membrane potential fluorescence; NPY at EC95, then isoproterenol | AID 1040, 2008;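 active means inhibition above the campaign mean inhibition of all tested compounds plus 3 SD, cut at about 20% in these data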;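 further: 0% = DMSO wells given NPY plus isoproterenol and 100% = isoproterenol alone without NPY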
Target sequence (P25929 whole entry, looked up): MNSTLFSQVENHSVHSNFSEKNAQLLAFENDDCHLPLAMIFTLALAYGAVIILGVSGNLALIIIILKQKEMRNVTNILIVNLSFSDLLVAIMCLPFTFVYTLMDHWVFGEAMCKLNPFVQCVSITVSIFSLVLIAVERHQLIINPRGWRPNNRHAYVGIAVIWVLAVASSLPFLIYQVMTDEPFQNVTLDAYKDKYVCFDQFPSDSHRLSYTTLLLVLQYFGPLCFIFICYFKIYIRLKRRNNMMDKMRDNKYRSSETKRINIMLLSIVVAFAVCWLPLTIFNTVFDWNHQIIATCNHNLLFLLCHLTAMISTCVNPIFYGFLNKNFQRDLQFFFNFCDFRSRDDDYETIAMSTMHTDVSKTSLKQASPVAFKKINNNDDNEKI
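Material: HEK293 cells with Y1 receptor plus CNG channel; times: compound incubation 1 h at room temperature, readout 45 min post-stimulation; signal: fluorescence, membrane potential probe; read-out basis: fluorescence ratio normalized to % inhibition between controls; benchmarks: full-block control isoproterenol-only wells, zero-block control NPY plus isoproterenol wells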
NPY-Y1 PAM-ag = NPY-Y1 receptor potentiators or agonists, primary screen, cell-based | Neuropeptide Y receptor type 1 (Homo sapiens), P25929 | NPY-Y1 expressing cells, potentiator/agonist activation | activation, % at 3.6 µM | hit rate 0.37% among 220,000 | AID 1304, 2008; in the data active means activation above about 33%, passing the limit was not always enough;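 further: cells stimulated with NPY at EC10 then isoproterenol at EC100; 0% = low agonist plus stimulus and 100% = saturating agonist plus stimulus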
NPY2 pot ag = NPY-Y2 potentiators or agonists, primary screen, cell-based; activation, % at 3.6 µM; AID 1359, 2008; Neuropeptide Y receptor type 2 (Homo sapiens), P49146; cells expressing NPY-Y2, potentiator/agonist read-out; hit rate 0.45% among 220,000; in the data active means activation above about 27%;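 further: cells stimulated with NPY near EC25 plus isoproterenol at EC100; 0% = vehicle plus submaximal agonist and 100% = vehicle plus saturating agonist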
NPY-Y2 antag = NPY-Y2 receptor antagonists, primary screen, cell-based | hit rate 0.99% among 140,000 | inhibition, % at 2.7 µM | NPY-Y2 expressing cells, antagonist mode | Neuropeptide Y receptor type 2 (Homo sapiens), P49146;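 further: 0% = vehicle with agonist challenge and 100% = reference antagonist with challenge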
NPY1 antag conf = NPY-Y1 receptor antagonists, retest of hits, confirmation, HEK293-CNG cells, membrane potential fluorescence, triplicate; hit rate 21% among 1,200; inhibition, % at 3.6 µM; shares compounds with NPY Y1 blocker; cAMP; NPY challenge against isoproterenol-raised cAMP; in the data active means inhibition above about 20%;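 further: 0% = vehicle with agonist plus stimulus and 100% = stimulus alone without agonist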
NPY2 antag ctr = NPY-Y2 receptor antagonists, selectivity check, confirmation, counter-screen for NPY-Y1 antagonist project, HEK293-CNG cells, membrane potential fluorescence, triplicate; inhibition, % at 3.6 µM; antagonism; cells given NPY, then isoproterenol; shares compounds with NPY Y1 blocker; hit rate 28% among 1,200;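 further: 0% = DMSO with agonist challenge and 100% = reference antagonist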
* marks the source's active call; other numbers are inactive results; · = no result shown. Unless noted, no stated cut-off is given here; in the data, active means inhibition above about 17%; inactive means the rest.

SMILES	NPY Y1 blocker	NPY-Y1 PAM-ag	NPY2 pot ag	NPY-Y2 antag	NPY1 antag conf	NPY2 antag ctr
O=C(NC1CCCCCC1)c1cc(-c2ccccn2)nc2ccccc12	24*	-119	-72	·	25*	18*
CCOC(=O)c1c(C)n(-c2ccc(C)cc2)c2ccc(OCC(O)CNCCCO)cc12 (stereo unspecified)	29*	-71	-56	·	36*	41*
N#Cc1ccsc1NC(=O)c1cccc([N+](=O)[O-])c1	2	-11	5	·	·	·
Cn1cnnc1SCC(=O)c1cc2ccccc2o1	63*	14	6	·	-2	-1
COCC(=O)Nc1ccc(C(=O)Nc2ccccc2Cl)cc1	3	8	0	·	·	·
CCCc1cnc(N2CCN(S(=O)(=O)c3cccs3)CC2)nc1	·	9	4	·	·	·
Cc1ccc(NC(=O)C2CCCN2S(=O)(=O)c2ccc3c(c2)n(C)c(=O)c(=O)n3C)c(C)c1 (stereo unspecified)	·	8	-8	·	·	·
CCCn1c(SCC(=O)Nc2ccccc2C(=O)OC)nc2c1c(=O)n(C)c(=O)n2C	-2	3	0	3	·	·
Cc1ccc(C(C)C)c(OCc2nn(CC(=O)c3ccc(Cl)cc3)c3[n+]2CCCCC3)c1	35*	-37	-13	·	19	18*
O=C(NC(Cc1c[nH]c2ccccc12)C(=O)N/N=C/c1ccc(Cl)cc1)c1cccs1 (stereo unspecified)	-7	21	21	·	·	·
COC(=O)c1cc(C(=O)c2ccccc2)n2c(=O)/c(=C\N(C)C)sc12	·	13	18	·	·	·
O=C(NC(N1CCOCC1)C(Cl)(Cl)Cl)c1ccc(F)cc1 (stereo unspecified)	53*	-1	-2	·	0	0
CCc1cccc(CC)c1NC(=O)C(NS(=O)(=O)c1cccs1)c1ccccc1 (stereo unspecified)	23*	-41	7	13	23*	10
O=C(NC(=S)Nc1cccc(C(F)(F)F)c1)c1csnn1	1	-7	-7	·	·	·
CCOc1ccccc1CN1CCN(C2CCSCC2)CC1CCO (stereo unspecified)	10	-2	-8	·	·	·
COc1ccc(-n2cc(CNC3CCN(C)CC3)c(-c3cccc(F)c3)n2)cc1	22*	-20	-41	·	17	24*
COc1cccc(/C=N/NC(=O)Cn2cnc3c2c(=O)n(C)c(=O)n3C)c1OC	·	-15	-7	·	·	·
Oc1ccccc1CNc1ccc(OC(F)(F)F)cc1	-6	28	11	·	·	·
O=C(NC(=S)Nc1ccc(Oc2ccccc2)cc1)c1ccc(Cl)cc1	20*	-34	-6	4	9	10
CCOC(=O)N(NC(=O)C(O)(C(C)C)C(C)C)c1ccccc1	5	-17	4	·	·	·
OC(CCN1CCOCC1)(c1ccc(Cl)cc1)C1CCCCC1 (stereo unspecified)	11	-20	-18	8	·	·
CCCCC(O)(CCCC)C(=O)NN(C(=O)c1cccnc1Cl)c1ccccc1	·	0	-30	·	·	·
N#Cc1nc(-c2ccccc2F)oc1NCc1cccc2c1OCO2	28*	-40	-53	14	6	7
CC(C)OCCCNC(=O)c1c(N)n(/N=C/c2cccs2)c2nc3ccccc3nc12	25*	14	10	9	17	16
COc1ccc(-n2nc3c(c2NC(=O)c2c(-c4ccccc4Cl)noc2C)CS(=O)(=O)C3)cc1	38*	6	2	11	9	11
Cc1cc2ncn(-c3ncnc4scc(-c5ccccc5)c34)c2cc1C	31*	-25	-13	15	18	13
O=C(NC(N1CCCC1)C(Cl)(Cl)Cl)c1ccccc1 (stereo unspecified)	0	-1	-4	4	·	·
CCOc1ccccc1-n1c(SCC(=O)N2CCCc3ccccc32)nnc1-c1cccnc1	1	-15	11	4	·	·
COc1ccc(CSc2nc3ccccc3c(=O)n2CCCN2CCOCC2)cc1F	28*	-35	-22	·	14	14
Cc1ccccc1OCCCn1c(=O)sc2ccccc21	27*	-54	-12	11	5	7

Source: PubChem
